Results on ten compounds are retold here after ChEMBL document CHEMBL1125771, “Synthesis, activation, and cytotoxicity of aldophosphamide analogues” (J Med Chem, 1991).

The test system of series [1] is P388. Kind of series: In vitro antitumor activity against cyclophosphamide-resistant P388/CP cells. The format is functional, Mus musculus. Summed up: (§1)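 Clonogenic survival assay in wild-type or cyclophosphamide-resistant L1210 and P388 cells with 1-h drug exposure. LC99 is the concentration that lowers colony formation to 1% of control. It comes from linear regression of log surviving fraction vs concentration over the linear portion, using at least three determinations. Standard errors are within ±10%.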

The subject of series [2] is P388. Kind of series: In vitro antitumor activity against wild-type P388/0 cells. The format is functional, Mus musculus. Summed up:
as §1

In series [3] the test system is L1210. Kind of series: In vivo antitumor activity against intraperitoneal murine wild type L1210 Leukemia cells at 340 umol/kg. The format is functional, Mus musculus.
In series [4] the test system is L1210. Kind of series: Ratio of resistance factor LC99 […] to that of LC99 […]. The format is functional, Mus musculus. Summed up: (§2)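 Resistance factor is LC99 in the cyclophosphamide-resistant line divided by LC99 in the wild-type line. Each LC99 is from a clonogenic assay with 1-h drug exposure: the concentration that reduces colonies to 1% of control, by linear regression of log survival vs concentration from at least three determinations.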

Series [5] relates to L1210. Kind of series: In vitro antitumor activity against wild-type L1210/0 cells. The format is functional, Mus musculus. Summed up:
as §1

The subject of series [6] is P388. Kind of series: Ratio of resistance factor LC99 […] to that of LC99 […]. The format is functional, Mus musculus. The method, boiled down:
as §2

Series [7] has as its system L1210. Kind of series: In vivo antitumor activity against intraperitoneal murine wild type L1210 Leukemia cells at 170 umol/kg. The format is functional, Mus musculus.
The subject of series [8] is L1210. Kind of series: In vivo antitumor activity against intraperitoneal murine wild type L1210 Leukemia cells at 510 umol/kg. The format is functional, Mus musculus.
Series [9] deals with L1210. Kind of series: In vitro antitumor activity against cyclophosphamide-resistant L1210/CP cells. The format is functional, Mus musculus. The method, boiled down: as §1
The nature of series [10]: Hydrolysis rate constant at pH 7.8 and 25 mM HEPES buffer. The format is ADME. The method, boiled down:
(§3)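 Spectrophotometric hydrolysis assay of model perhydrooxazines at 37 °C. Buffer strength was varied by mixing a stock of 0.25 M HEPES, phenol red (10 mg/100 mL) and KCl (μ = 0.20) with a matching stock that lacked HEPES. Substrate was added in DMSO (1:4 v/v) at a perhydrooxazine:buffer molar ratio of 0.1, with DMSO in the reference cell. The phenol red absorbance rise at 560 nm was read over 1 h. k came from the slope of ln(A∞ − At) vs time.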

A short description of series [11]: Hydrolysis rate constant at pH 7.4 and 50 mM HEPES buffer. The format is ADME. The method, boiled down:
as §3

Series [12] can be described thus: Hydrolysis rate constant at pH 7 and 25 mM HEPES buffer. The format is ADME. Summed up: as §3
The nature of series [13]: Hydrolysis rate constant at pH 7.4 and 12.5 mM HEPES buffer. The format is ADME. The method, boiled down:
as §3

A short description of series [14]: Hydrolysis rate constant at pH 6.8 and 25 mM HEPES buffer. The format is ADME. Summed up: as §3
The nature of series [15]: Hydrolysis rate constant at pH 7.4 and 25 mM HEPES buffer. The format is ADME. Summed up:
as §3

Turning to `CC1CC(C)(C)NC(CC(OP(=O)(N(CCCl)CCCl)N(CCCl)CCCl)c2ccccc2)O1` (stereo unspecified), the LC99 in series [1] amounted to 2 µM; in series [2], 2 µM; in [5] it was 2 µM; in series [9], 3 µM. For the same compound, the T/C is listed as 150% in [3], 125% in [7] and 170% in [8]. In addition, the RF in series [4] worked out at 1.5; in series [6], 1.
For `CC1CC(C)(C)NC(CCOP(=O)(N(CCCl)CCCl)N(CCCl)CCCl)O1` (stereo unspecified), the LC99 in [1] is 10 µM; in series [2], 5 µM; in series [5], 7 µM; in series [9] it was 19 µM. The RF in [4] is listed as 2.7; in series [6], 2.
As for `CC1CC(C)(C)NC(CCOP(N)(=O)N(CCCl)CCCl)O1` (stereo unspecified), the LC99 in series [1] is 92 µM; in [2], 19 µM; in series [5], 21 µM; in [9], 145 µM. Further, the T/C turned out to be 144% in [3], 144% in [7] and 167% in series [8]. Further, the RF in series [4] is 6.9; in [6], 4.8.
With `CCN(CC)P(=O)(OCCC1NC(C)(C)CC(C)O1)N(CC)CC` (stereo unspecified), the LC99 in [1], in series [2], in series [5] and in series [9] was greater than 200 µM each time.
Take `C[C@@H]1CC(C)(C)N[C@H](CCc2ccccc2)O1`: the khydr in [10] is 0.0082 min⁻¹; in series [11], 0.0095 min⁻¹; in series [12] it was 0.0065 min⁻¹; in series [13], 0.0086 min⁻¹; in series [14], 0.0042 min⁻¹; in series [15], 0.0094 min⁻¹.
In the case of `CC1CC(C)(C)NC(CC(OP(=O)(N(CCCl)CCCl)N2CCOCC2)c2ccccc2)O1` (stereo unspecified), the LC99 amounted to 22 µM in series [1], 16 µM in series [2], 28 µM in [5] and 38 µM in [9]. Moreover, the T/C in series [3] turned out to be 100%; in [7], 100%; in series [8], 111%. Besides, the RF in series [4] and in series [6] was 1.4 throughout.
As to `CC1CC(C)(C)NC(CCOP(=O)(N(CCCl)CCCl)N2CCOCC2)O1` (stereo unspecified), the LC99 was found to be 117 µM in series [1], 56 µM in [2], 84 µM in series [5] and 150 µM in series [9]. The T/C in series [3] and in [8] was 113% throughout. For the same compound, the RF in series [4] stood at 1.8; in series [6] it was 2.1.
With `CC1CC(C)(C)NC(CC(OP(N)(=O)N(CCCl)CCCl)c2ccccc2)O1` (stereo unspecified), the LC99 was determined as 10 µM in series [1], 7 µM in [2], 13 µM in [5] and 14 µM in [9]. Besides, the T/C in [3] and in series [7] was 125% throughout. Further, the figures for the RF in series [4] and in series [6] were 1.1 and 1.4, respectively.
In the case of `CCN(CC)P(N)(=O)OC(CC1NC(C)(C)CC(C)O1)c1ccccc1` (stereo unspecified), the LC99 in [1], in [2], in series [5] and in [9] was greater than 200 µM throughout.
`CC[C@H]1NC(C)(C)C[C@@H](C)O1`: the khydr in series [11] worked out at 0.0086 min⁻¹; in series [13], 0.0088 min⁻¹; in series [15], 0.0085 min⁻¹.
